Screening results: PubChem BioAssay, several laboratories
Fibroblast inh – antiproliferative effect on LL 47 fibroblasts – human, LL 47 cells, CellTiter-Glo luminescence, primary screen. LL 47 human lung fibroblast viability, ATP luminescence; active compounds read low. viability, % at 10 µM. actives 1.1% (n = 85,000). AID 719, 2007;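 active = viability at or below 50% in the single dose screen; inactive = viability above 50%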;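 also: compound exposure lasted 72 h before the ATP readout; 100% = median luminescence of untreated cell-only wells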
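Assay system: human lung fibroblast line LL 47, low passage. Input: 1,150 fibroblasts seeded per well. Times: overnight cell rest, 72 h compound treatment at 37 °C. Evaluation: % viability of median cell-only signal. Technique: luminescent ATP detection, CellTiter-Glo. Control set: cell-only wells, no compound.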
H69AR growth 86K – proliferation blockers of H69AR lung cancer cells, primary screen, cell-based, human, 86K library; actives 6% (n = 85,000); H69AR lung tumor viability, ATP luminescence, 72 h; active compounds read low; viability, % at 10 µM;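 active = viability at or below 40%; inactive = viability above 40%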;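 also: multidrug resistant small cell line overexpressing MRP-1 efflux transporter; 100% = mean luminescence of untreated control wells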
Candida biofilm – clotrimazole potentiators killing Candida biofilms, primary screen, with clotrimazole, Alamar Blue. inhibition, % at 6 µM. AID 834, 2007. actives 0.14% (n = 85,000). C. albicans biofilm + clotrimazole;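 active = inhibition above 20%; inactive = inhibition below 20%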;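 also: preformed 24 hr biofilms exposed to compound for 48 hr; 0% = biofilm without compound and 100% = blank killed by clotrimazole plus chlorhexidine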
PTEN del growth – growth suppression of PTEN-null HCT116, primary screen, cell-based, CellTiter-Glo; actives 1.2% (n = 140,000); viability, % at 10 µM; HCT116 PTEN-null viability, 60 h; active compounds read low;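 active = viability at or below a set limit, 4 SD under the median of all tested compounds, cut at about 3.7% in these data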;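 also: PTEN knockout HCT116 line with beta catenin targeted HCT116 as companion control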
HCT116 bCat-KO – primary screen for growth suppressors in beta-catenin knockout HCT116 cells (colon tumor, human); HCT116 beta-catenin knockout viability, CellTiter-Glo, 60 h; active compounds read low; viability, % at 10 µM; actives 1.5% (n = 140,000); AID 818, 2007;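 active = viability at or under a set limit, the compound median less 4 SD, cut at about 6% in these data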;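 also: 0% = Hyamine 1622 control at 20 µM and 100% = untreated cell control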
HUVEC prolif 384 – inhibitors of HUVEC proliferation, primary screen, cell-based, 384-well. AID 648, 2007. CellTiter-Glo luminescence, 72 h; active compounds read low. actives 1.1% (n = 86,000). viability, % at 10 µM (by protocol);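 active = viability at or below 30%; inactive = viability above 30%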;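 also: 100% = median luminescence of DMSO-only cell control wells on each plate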
Active calls of the source: *; x = no result given. This excerpt belongs to a sample that is enriched for hits.

SMILES | Fibroblast inh | H69AR growth 86K | Candida biofilm | PTEN del growth | HCT116 bCat-KO | HUVEC prolif 384
Cn1c(=O)oc2cc(S(=O)(=O)Nc3ccc4c(c3)OCO4)ccc21 | 84.6 | 96.5 | -3.9 | 82.1 | 73.7 | 75.8
COc1ccc(NC(=O)/C(Cl)=C(/Cl)S(=O)(=O)Cc2ccc(C)cc2)cn1 | 2.3* | 93.8 | 3.1 | 2.0* | 3.1* | 5.4*
CC1=CS(=O)(=O)CC1Sc1nc2ccccc2[nH]1 (stereo not given) | 103.2 | 85.4 | 2.8 | 103.3 | 99.0 | 82.7
Cc1ccc(OCC(=O)Nc2oc(-c3ccccc3)c(-c3ccccc3)c2C#N)cc1 | 97.9 | 28.4* | 5.6 | x | x | 75.0
CCOc1ccc2nc(NC(=O)C3CCN(c4cnccn4)CC3)sc2c1 | 99.1 | 33.7* | 5.1 | 75.8 | 85.6 | 91.3
O=C1C(c2ccncc2)N(CCC2=CCCCC2)C(=O)CN1C1CCCCC1 (stereo not given) | 86.3 | 78.6 | 5.9 | 92.2 | 97.1 | 94.1
CCOC(=O)c1cnc2ccc(OCC)cc2c1N1CCN(c2ccccc2OC)CC1 | 86.7 | 28.9* | 6.1 | 77.4 | 72.4 | 66.8
Cc1ccc(Cl)cc1N1CCN(C(=O)C2CCN(S(=O)(=O)c3c(C)nn(C)c3C)CC2)CC1 | 90.3 | 25.0* | 8.2 | 43.8 | 54.2 | 62.9
CCOc1ccc(S(=O)(=O)Nc2cc(Cl)ccc2O)cc1 | 95.8 | 17.3* | 7.7 | 59.0 | 61.2 | 80.0
Cc1[nH]c2ccccc2c1/C=N/NC(=O)C1CC1(c1ccccc1)c1ccccc1 (stereo not given) | x | x | x | 3.4* | 2.7* | x
CCOc1ccc2nc(NC(=O)CSc3nc4c(c(=O)n(C)c(=O)n4C)n3C(C)C)sc2c1 | 100.5 | 30.1* | x | 55.6 | 59.8 | 8.9*
CON(c1nc(Cl)nc(N(C)C)n1)S(=O)(=O)c1ccccc1Cl | 90.7 | 21.5* | 7.0 | 89.6 | 85.6 | 90.3
CCCn1c(CN2CCCCC2C)nc2c1c(=O)n(C)c(=O)n2C (stereo not given) | 103.9 | 85.9 | 18.0 | 73.4 | 77.0 | 108.5
CC(=O)Nc1ccc(S(=O)(=O)NC2=C(N3CCN(Cc4ccccc4)CC3)C(=O)c3ccccc3C2=O)cc1 | 103.1 | 30.9* | 2.9 | 63.9 | 55.5 | 7.0*
Cc1cc(C)n(-c2nc3c(c(=O)[nH]c(=O)n3C)n2Cc2ccccc2)n1 | 97.0 | 101.3 | 5.9 | 107.2 | 97.1 | 95.5
O=C(Nc1ccc(OC(F)F)cc1)Nc1cccc(C(F)(F)F)c1 | 38.2* | 3.7* | 6.3 | 3.1* | 2.3* | 31.4
COc1cccc(C2CC(c3ccccc3OC)n3ncnc3N2)c1 (stereo not given) | 91.4 | 31.3* | 9.4 | 95.0 | 90.4 | 91.5
COc1ccc(OC)c(C(=O)/C=C/c2ccccc2C(F)(F)F)c1 | x | x | x | 4.8 | 4.2* | x
Cn1cccc1Cc1nnc(SCC(=O)Nc2ccc3c(c2)OCCO3)n1CCc1ccccc1 | 94.5 | 89.7 | 11.1 | 72.1 | 76.3 | 93.6
O=C(Nc1ccc(F)cc1)N(Cc1ccco1)Cc1cc2cc3c(cc2[nH]c1=O)OCO3 | 94.4 | 31.2* | 5.2 | 61.5 | 68.3 | 77.0
COc1ccc(CCNC(=O)c2cc(-c3cc(C)c(C)cc3O)n[nH]2)cc1OC | 101.3 | 29.0* | 0.5 | 94.0 | 94.1 | 94.2
CCOC(=O)c1c(CN2CCCCC2)n(C)c2cc(Br)c(O)cc12 | 95.2 | 80.9 | 6.1 | 74.1 | 64.3 | 102.6
CCN(C(=S)Nc1ccc(Oc2ccccc2)cc1)c1ccccc1 | x | x | x | 92.7 | 86.1 | x
O=C1CCCc2c1[nH]c1ccc(Cl)cc21 | 97.0 | 106.9 | 10.9 | 93.7 | 87.1 | 19.2*
Cc1cc(C(=O)CSc2nc3ccccc3n2CCC#N)c(C)n1Cc1cccs1 | 79.7 | 16.5* | 8.8 | 82.8 | 80.6 | 71.0
SMILES | Fibroblast inh | H69AR growth 86K | Candida biofilm | PTEN del growth | HCT116 bCat-KO | HUVEC prolif 384
COC(=O)c1ccc(NC(=O)CSC2=NC(=O)C(c3ccccc3)C(=O)N2)cc1 (stereo not given) | x | x | x | 104.8 | 96.0 | x
COc1cc(C2Sc3ccccc3NC3=C2C(=O)OC3)cc(OC)c1OC (stereo not given) | 80.8 | 14.5* | 2.7 | 49.5 | 65.0 | 72.2
Cc1ccc(OCCNc2ccc(C(F)(F)F)cc2[N+](=O)[O-])cc1 | x | x | x | 86.3 | 84.7 | x
CCOC(=O)N1CCN(C(=O)CSCC(=O)Nc2nc(-c3ccc(-c4ccccc4)cc3)cs2)CC1 | 81.5 | 0.7* | 4.8 | 8.0 | 7.9 | 55.1
Cc1cc(C2(c3ccc(O)c(C)c3)C(=O)Nc3ccccc32)ccc1O | x | x | x | 1.5* | 1.1* | x
Cn1nc(C(=O)NCc2cccs2)c2ccccc2c1=O | x | x | x | 89.3 | 95.5 | x
CCC(C)(C)C1CCc2c(sc(NC(=O)c3ccoc3C)c2C(N)=O)C1 (stereo not given) | 89.2 | 13.6* | 1.4 | 95.3 | 101.2 | 63.4
Cc1ccc(NS(=O)(=O)c2ccc(NC(=O)c3cccc(NC(=O)C(C)C)c3)cc2)cc1 | x | x | x | 55.4 | 51.4 | x
COc1cc(C2=NOC(C(=O)NCc3cccs3)C2)cc(OC)c1OC (stereo not given) | 57.9 | 24.0* | 1.2 | 20.0 | 20.2 | 54.9
O=C(N/N=C/c1ccc(O)c(O)c1)c1ccc(CSc2cccc3cccnc23)cc1 | 73.7 | 39.9* | 7.0 | 77.8 | 72.9 | 73.1
CCOC(=O)c1ccc(NC(=O)CCc2nc(-c3ccc(C)cc3)no2)cc1 | 95.4 | 83.6 | 3.4 | 40.1 | 26.7 | 29.7*
COc1cc(N=c2ssnc2Cl)cc(OC)c1OC | 47.5* | 1.7* | 9.7 | 89.4 | 86.2 | 56.0
Cc1ccccc1N1C(=O)c2sc3nc4c(c(=O)n3c2C1=O)CCC4 | 85.1 | 3.4* | 2.1 | 88.4 | 84.5 | 96.5
CCCCCCn1c(N2CCN(c3ccccc3)CC2)nc2c1c(=O)n(C)c(=O)n2C | 89.8 | 68.6 | 4.8 | 38.3 | 45.5 | 22.9*
CCOc1ccc(C(=O)N/N=C/c2cccc3cccnc23)cc1 | x | x | x | 8.0 | 10.0 | x
CCOC(=O)c1sc(NC(=O)CSc2nnnn2-c2ccc(C)c(C)c2)nc1C | 96.6 | 81.5 | 6.7 | 95.0 | 102.2 | 18.4*
CCC(Sc1nc2cc3c(cc2c(=O)n1Cc1ccco1)OCO3)C(=O)NCCOC (stereo not given) | 96.6 | 88.0 | 8.5 | 99.5 | 102.4 | 108.6
C=CCNC(=O)CSc1nc2cc(C(=O)OCC)ccc2n1CC | 90.5 | 26.1* | 5.3 | 83.5 | 84.4 | 80.3
CCc1ccccc1NC(=O)c1ccc(CN2CCC(Cc3ccccc3)CC2)cc1 | x | x | x | 43.7 | 38.0 | x
Cn1c(=O)oc2cc(S(=O)(=O)N3CCN(c4cccc(Cl)c4)CC3)ccc21 | 82.0 | 24.5* | 4.6 | 75.6 | 81.5 | 62.8
c1coc(-c2nc(-c3ccco3)c(-c3ccco3)nc2-c2ccco2)c1 | 83.8 | 26.7* | 8.2 | 87.5 | 93.6 | 68.7
CN(C)Cc1ccccc1COc1ccccc1 | x | x | x | 88.3 | 94.0 | x
O=C(Nc1ccccn1)c1cc(-c2cccnc2)nc2ccc(Br)cc12 | x | x | x | 52.2 | 59.7 | x
Brc1ccc(-c2nc3ncccn3c2NC2CCCCC2)o1 | 106.0 | 76.1 | 1.1 | 73.9 | 83.2 | 102.3
Oc1[nH]c2ccccc2c1N=Nc1ccc(F)cc1 | x | x | x | 79.3 | 80.5 | x
CC(C)CC(=O)n1sc(NC(=O)c2ccccc2)nc1=O | x | x | x | 91.8 | 91.9 | x
